ChEMBL document CHEMBL1146258, “N6-Cycloalkyl-2-substituted adenosine derivatives as selective, high affinity adenosine A1 receptor agonists” (Bioorg Med Chem Lett, 2007)
pKi: −log10 of the molar value.

What was measured:
[1] = target: T1, Adenosine receptor A3 (Homo sapiens, UniProt P0DMS8); assay: Displacement of [125I]ABMECA from adenosine A3 receptor expressed in CHO cells; assay type: cell-based
T1 sequence (P0DMS8 whole entry): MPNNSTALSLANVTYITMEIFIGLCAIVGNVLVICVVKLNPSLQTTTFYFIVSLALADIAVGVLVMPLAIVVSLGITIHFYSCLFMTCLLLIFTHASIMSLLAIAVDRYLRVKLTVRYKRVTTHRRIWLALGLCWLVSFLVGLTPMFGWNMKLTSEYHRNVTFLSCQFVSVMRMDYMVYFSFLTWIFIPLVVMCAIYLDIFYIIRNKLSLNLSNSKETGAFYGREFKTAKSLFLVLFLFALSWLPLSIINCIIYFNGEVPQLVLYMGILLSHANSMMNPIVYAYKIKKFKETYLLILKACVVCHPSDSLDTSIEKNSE

[2] = target: Adenosine receptor A2a (Homo sapiens, UniProt P29274); assay: Displacement of [3H]ZM-241385 from A2A adenosine A2A receptor expressed in HEK cells; assay type: cell-based, HEK293
Outline: (§1)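 HEK cells expressing A2A or A2B receptor, [³H]-ZM241385 radioligand, run without GTP; Ki for the high-affinity (coupled) state. 95% confidence limits generally 15% of mean.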

[3] = target: T2, Adenosine receptor A2b (Homo sapiens, UniProt P29275); assay: Displacement of [3H]ZM241385 from adenosine A2B receptor expressed in HEK cells; assay type: cell-based, HEK293; outline: as §1
T2 sequence (P29275 whole entry): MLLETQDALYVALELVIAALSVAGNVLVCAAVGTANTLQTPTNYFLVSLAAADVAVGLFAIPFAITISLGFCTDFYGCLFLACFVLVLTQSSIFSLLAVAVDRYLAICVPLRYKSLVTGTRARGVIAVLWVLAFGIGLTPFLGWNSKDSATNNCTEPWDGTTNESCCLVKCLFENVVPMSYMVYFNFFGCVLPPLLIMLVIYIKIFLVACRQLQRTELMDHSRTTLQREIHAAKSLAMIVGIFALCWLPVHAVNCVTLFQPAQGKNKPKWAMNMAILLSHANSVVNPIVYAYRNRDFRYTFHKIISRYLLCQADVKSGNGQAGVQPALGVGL

[4] = target: Adenosine receptors; A1 & A3 (Homo sapiens) (UniProt P30542+P0DMS8); assay: Selectivity for adenosine A1 receptor over adenosine A3 receptor; assay type: protein assay
Outline: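 Ratio of A3 Ki-High (CHO-A3 cells, [¹²⁵I]-AB-MECA, no GTP) to A1 Ki-Low (DDT membranes, [³H]-CPX, with GTPγS).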

[5] = target: Adenosine receptor A1 (Mesocricetus auratus); assay: Displacement of [3H]CPX from adenosine A1 receptor in DDT membranes
[6] = target: Adenosine receptors; A1 & A2a (Homo sapiens) (UniProt P30542+P29274); assay: Selectivity for adenosine A1 receptor over adenosine A2A receptor; assay type: protein assay
[7] = target: T3, Adenosine receptor A1 (Rattus norvegicus) (UniProt P25099); assay: Agonist activity at adenosine A1 receptor in rat brain membrane assessed as stimulation of [35S]GTP-gamma-S binding relative to CPA; assay type: functional, cell membranes
T3 sequence (whole entry): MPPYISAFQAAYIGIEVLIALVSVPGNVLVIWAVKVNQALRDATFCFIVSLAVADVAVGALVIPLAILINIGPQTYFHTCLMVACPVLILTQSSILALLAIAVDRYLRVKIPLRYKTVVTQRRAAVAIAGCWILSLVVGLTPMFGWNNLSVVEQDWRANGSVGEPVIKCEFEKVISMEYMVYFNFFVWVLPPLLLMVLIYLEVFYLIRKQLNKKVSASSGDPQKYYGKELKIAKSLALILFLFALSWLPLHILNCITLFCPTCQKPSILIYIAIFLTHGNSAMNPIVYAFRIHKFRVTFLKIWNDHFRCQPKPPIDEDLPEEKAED
Outline: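 Rat brain membranes; agonist-induced [³⁵S]GTPγS binding to G protein measured, with maximal stimulation by the full agonist CPA set as 100% and efficacy expressed relative to it.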

Chain of Adenosine receptor A2a (P29274 whole entry): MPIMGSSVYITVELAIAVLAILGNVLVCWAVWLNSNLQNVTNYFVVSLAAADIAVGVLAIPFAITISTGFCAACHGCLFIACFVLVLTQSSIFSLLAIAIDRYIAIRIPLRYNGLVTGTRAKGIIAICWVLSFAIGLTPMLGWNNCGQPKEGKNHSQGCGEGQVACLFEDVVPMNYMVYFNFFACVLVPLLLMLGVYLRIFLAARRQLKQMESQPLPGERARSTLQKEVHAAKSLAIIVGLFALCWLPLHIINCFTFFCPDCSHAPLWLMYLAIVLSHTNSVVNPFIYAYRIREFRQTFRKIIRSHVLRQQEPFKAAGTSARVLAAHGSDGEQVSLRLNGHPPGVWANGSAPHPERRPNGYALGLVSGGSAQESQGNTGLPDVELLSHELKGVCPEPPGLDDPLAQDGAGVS
Chain of Adenosine receptors; A1 & A3 (Homo sapiens) (P30542 whole entry, looked up, one chain of several): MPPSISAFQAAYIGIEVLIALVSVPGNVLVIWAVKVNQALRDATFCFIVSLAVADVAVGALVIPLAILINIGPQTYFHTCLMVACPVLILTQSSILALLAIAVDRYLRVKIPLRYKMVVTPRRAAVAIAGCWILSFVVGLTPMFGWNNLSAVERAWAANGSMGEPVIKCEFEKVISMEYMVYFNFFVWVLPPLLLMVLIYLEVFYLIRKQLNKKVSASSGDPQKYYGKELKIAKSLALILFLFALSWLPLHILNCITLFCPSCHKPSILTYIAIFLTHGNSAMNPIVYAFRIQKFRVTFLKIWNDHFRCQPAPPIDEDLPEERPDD

Row | pKi [1] | pKi [2] | pKi [3] | Ratio Ki [4] | pKi [5] | Ratio Ki [6] | Intrinsic activity [7] [%] | Compound
1 | 5.90 | < 5.30 | < 5.22 | 3180 |  |  |  | OC[C@H]1O[C@@H](n2cnc3c(NC45CCC(CC4)C5)nc(-n4cccn4)nc32)[C@H](O)[C@@H]1O
2 | 7.72 | < 5.30 | < 5.22 | 21 |  |  |  | CCOC(=O)c1cnn(-c2nc(NC3CCCC3)c3ncn([C@@H]4O[C@H](CO)[C@@H](O)[C@H]4O)c3n2)c1
3 | 5.85 | < 5.30 | < 5.22 | 710 |  |  |  | CNC(=O)c1cnn(-c2nc(NC3CCCC3)c3ncn([C@@H]4O[C@H](CO)[C@@H](O)[C@H]4O)c3n2)c1
4 | 6.60 | < 5.30 | < 5.22 | 83 |  |  |  | CCOC(=O)c1cnn(-c2nc(NC34CCC(CC3)C4)c3ncn([C@@H]4O[C@H](CO)[C@@H](O)[C@H]4O)c3n2)c1
5 |  |  |  |  | 5.43 |  |  | CCNc1nc(-n2cc(-c3ccc(OC)cc3)cn2)nc2c1ncn2[C@@H]1O[C@H](CO)[C@@H](O)[C@H]1O
6 | < 5.30 | < 5.30 | < 5.22 | > 5000 |  |  |  | O=C(O)c1cnn(-c2nc(NC34CCC(CC3)C4)c3ncn([C@@H]4O[C@H](CO)[C@@H](O)[C@H]4O)c3n2)c1
7 | 6.98 | < 5.30 | < 5.22 | 3 |  |  |  | OC[C@H]1O[C@@H](n2cnc3c(NC4CCCC4)nc(-n4cccn4)nc32)[C@H](O)[C@@H]1O
8 | 7.52 | < 5.30 | < 5.22 | 1 |  |  |  | CCOC(=O)c1cnn(-c2nc(NC3CCCCC3)c3ncn([C@@H]4O[C@H](CO)[C@@H](O)[C@H]4O)c3n2)c1
9 | 6.42 | < 5.30 | < 5.22 | 633 |  | > 600 |  | NC(=O)c1cnn(-c2nc(NC3CCCC3)c3ncn([C@@H]4O[C@H](CO)[C@@H](O)[C@H]4O)c3n2)c1
10 | 5.39 | < 5.30 | < 5.22 | 468 |  |  | 100 | O=C(O)c1cnn(-c2nc(NC3CCCC3)c3ncn([C@@H]4O[C@H](CO)[C@@H](O)[C@H]4O)c3n2)c1
11 | 7.70 | < 5.30 | < 5.22 | 20 |  |  |  | CCNC(=O)c1cnn(-c2nc(NC3CCCC3)c3ncn([C@@H]4O[C@H](CO)[C@@H](O)[C@H]4O)c3n2)c1
12 | 6.80 | < 5.30 | < 5.22 | 19 |  |  |  | CNC(=O)c1cnn(-c2nc(NC3CCCCC3)c3ncn([C@@H]4O[C@H](CO)[C@@H](O)[C@H]4O)c3n2)c1
